Reference: ChEMBL document CHEMBL5380852, “N'-Phenylacetohydrazide Derivatives as Potent Ebola Virus Entry Inhibitors with an Improved Pharmacokinetic Profile” (J Med Chem, 2023)
Active and inactive are the calls of the source. The rule behind the calls is not given here.

Assays:
[1] = Cmax in BALB/c mouse plasma at 10 mg/kg, ip measured upto 24 hrs by LC-MS/MS method; type: ADME, organism-based; parameters: dose 10 mg/kg, time < 24 hrs, route ip; settings: in vivo
How it was run: (§1)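 Male BALB/c mice aged 8–12 weeks (20–35 g) received one dose in a solution of 90% PBS pH 7.4, 5% solutol HS-15 and 5% NMP: 10 mg/kg i.p. or 50 mg/kg p.o. Three mice per time point, sampled up to 24 h. Plasma and brain were taken at each point and assayed by LC–MS/MS. Parameters came from noncompartmental analysis.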

[2] = AUClast in BALB/c mouse plasma at 10 mg/kg, ip measured upto 24 hrs by LC-MS/MS method; type: ADME, organism-based; parameters: dose 10 mg/kg, time < 24 hrs, route ip; settings: in vivo; how it was run: as §1
[3] = AUClast in BALB/c mouse brain at 10 mg/kg, ip measured upto 24 hrs by LC-MS/MS method; type: ADME, organism-based; parameters: time < 24 hrs, dose 10 mg/kg, route ip; settings: in vivo; how it was run: as §1
[4] = Tmax in BALB/c mouse plasma at 10 mg/kg, ip measured upto 24 hrs by LC-MS/MS method; type: ADME, organism-based; settings: in vivo; how it was run: as §1
[5] = Cmax in BALB/c mouse brain at 10 mg/kg, ip measured upto 24 hrs by LC-MS/MS method; type: ADME, organism-based; parameters: time < 24 hrs, dose 10 mg/kg, route ip; settings: in vivo; how it was run: as §1
[6] = Tmax in BALB/c mouse plasma at 50 mg/kg, po measured upto 24 hrs by LC-MS/MS method; type: ADME, organism-based; settings: in vivo; how it was run: as §1
[7] = Tmax in BALB/c mouse brain at 10 mg/kg, ip measured upto 24 hrs by LC-MS/MS method; type: ADME, organism-based; settings: in vivo; how it was run: as §1
[8] = Tmax in BALB/c mouse brain at 50 mg/kg, po measured upto 24 hrs by LC-MS/MS method; type: ADME, organism-based; settings: in vivo; how it was run: as §1
[9] = Selectivity index, ratio of CC50 for african green monkey Vero E6 cells to EC50 for wild type Zaire EBOV mayinga; type: cell-based, Vero C1008; settings: read-out: Ratio CC50/EC50
[10] = Selectivity index, ratio of CC50 for human HeLa cells to EC50 for pseudotyped Ebola virus infected in HeLa cells; type: toxicity, cell-based; settings: read-out: Ratio CC50/EC50
[11] = tested on: Ebolavirus; assay: Antiviral activity against pseudotyped Ebola virus infected in HeLa cells preincubated for 1 hr followed by viral infection and measured after 48 hrs by steady-glo luciferase assay; type: functional, organism-based; settings: Orthoebolavirus
How it was run: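 HeLa cells (2×10^4/well; DMEM, 10% FBS, 1% L-glutamine, 37 °C, 5% CO2) were pretreated with compound for 1 h at 37 °C, then given 5000 TCID50 of HIV-luciferase lentivirus pseudotyped with EBOV-GP. After 48 h, cells were washed, lysed and luciferase read. Primary screen was at 10 μM final. […] EC50 is the mean of three independent experiments, from normalized dose–response fits with 95% CI.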

[12] = Cytotoxicity against human HeLa cells assessed as reduction in cell viability incubated for 24 hrs by MTS assay; type: toxicity, cell-based
How it was run: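 HeLa cells (2×10^4/well) were grown in DMEM with 10% FBS and exposed to compound at 0–200 μM for 24 h. Viability was read by MTS reduction at 490 nm, as a percentage of untreated cells, and CC50 was derived.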

[13] = Inhibition of EBOV-GP to human C-terminal Flag tagged NPC1 protein protein interaction at 50 uM by ELISA
How it was run: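 GP particles were cleaved with thermolysin (250 μg/mL, 1 h, 37 °C; stopped with 1 mM phosphoramidon) and captured on plates by anti-GP mAb KZ52. Purified Flag-tagged human NPC1 domain C (10 μg/mL), expressed in HEK293T, was added with or without compound at 50 μM. Bound protein was detected with anti-Flag-HRP and TMB at 450 nm, n = 3.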

[14] = AUClast in BALB/c mouse brain at 50 mg/kg, po measured upto 24 hrs by LC-MS/MS method; type: ADME, organism-based; parameters: dose 50 mg/kg, time < 24 hrs, route po; settings: in vivo; how it was run: as §1
[15] = Cmax in BALB/c mouse brain at 50 mg/kg, po measured upto 24 hrs by LC-MS/MS method; type: ADME, organism-based; parameters: time < 24 hrs, dose 50 mg/kg, route po; settings: in vivo; how it was run: as §1
[16] = Cmax in BALB/c mouse plasma at 50 mg/kg, po measured upto 24 hrs by LC-MS/MS method; type: ADME, organism-based; parameters: dose 50 mg/kg, time < 24 hrs, route po; settings: in vivo; how it was run: as §1
[17] = AUClast in BALB/c mouse plasma at 50 mg/kg, po measured upto 24 hrs by LC-MS/MS method; type: ADME, organism-based; parameters: time < 24 hrs, dose 50 mg/kg, route po; settings: in vivo; how it was run: as §1

| Compound | Cmax [1] [ng/mL] | AUClast [2] [ng·h/mL] | AUClast [3] [ng·h/mL] | Tmax [4] [min] | Cmax [5] [ng/mL] | Tmax [6] [h] | Tmax [7] [h] | Tmax [8] [h] | selectivity ratio [9] | selectivity ratio [10] | EC50 [11] [nM] | CC50 at 24 h [12] [nM] | inhibition [13] | AUClast [14] [ng·h/mL] | Cmax [15] [ng/mL] | Cmax [16] [ng/mL] | AUClast [17] [ng·h/mL] |
| --- | --- | --- | --- | --- | --- | --- | --- | --- | --- | --- | --- | --- | --- | --- | --- | --- | --- |
| O=C(CCNCCC1CCN(Cc2ccccc2)CC1)NN(c1ccccc1)c1ccccc1 | 283.42 | 559.47 | 1142.02 | 4.8 | 51.03 | 0.25 | 8 | 4 | 31.5 | 115 |  |  |  |  |  |  |  |
| CN(C)CCOc1ccc(/C(=C(/CCCl)c2ccccc2)c2ccccc2)cc1 [TOREMIFENE] |  |  |  |  |  |  |  |  |  |  | 70 | > 100000 |  |  |  |  |  |
| O=C(CCNCCN1CCN(Cc2ccccc2)CC1)NN(c1ccccc1)c1ccccc1 |  | 83.83 | 3886.74 | 4.8 |  | 0.25 | 8 | 24 | 13.1 | 274 |  |  | Active | 7109.56 | 341.33 | 93.62 | 152.76 |
